Assay results of several laboratories.
Lines come from different studies, so protocols differ.
Effect on: cell growth or viability

`NCCC(=O)Nc1ccccc1/N=c1\cc(-c2ccc3nc(N)oc3c2)oc2ccccc12` has an inhibition of 43.6% (NCI-H1975; CCK-8; 1 µM).
With `C[C@H](Nc1ccc2c(c1)OCCn1cc(N3C(=O)OC[C@H]3C(F)F)nc1-2)C(N)=O` the EC50 was 438 nM (MKN-1; ATP luminescence; 5 days).
With `CCCCC(=O)Nc1ccc(-c2ccc3ncn(CC#N)c(=O)c3c2)cn1` the IC50 was greater than 10000 nM (NCI-H1975; CCK-8; 72 h).
`CCCCCCCCCCCCCCCCCCOc1cccc(CC(=O)OCC[N+]2(C)CCOCC2)c1` has an inhibition of 1.47% (NCI-H322M; SRB; 10 µM).
`CCCCNC(=O)Nc1nc2cc(-c3ccc4ncn(Cc5ccccc5)c(=O)c4c3)ccc2s1` gave an IC50 of 7570 nM (NCI-H1975; MTT; 72 h).
The inhibition of `CCCCCCCCCCCCCCCCCCOc1ccc(CC(=O)OCCC[N+](C)(C)C)cc1` is reported as 9.97% (NCI-H322M; SRB; 10 µM).
For `O=C(Nc1ccc(-c2ccc3ncn(Cc4ccccc4)c(=O)c3c2)cn1)c1ccco1`, the IC50 was greater than 10000 nM (NCI-H1975; CCK-8; 72 h).
For `NCCC(=O)Nc1cccc(/N=c2\cc(-c3ccc4c(c3)OCO4)oc3ccccc23)c1`, the inhibition was 2.94% (NCI-H1975; CCK-8; 1 µM).
With `CCCCC(=O)Nc1ccc(-c2ccc3ncn(CCCC)c(=O)c3c2)cn1` the IC50 was 310 nM (NCI-H1975; CCK-8; 72 h).
The inhibition of `CCCCCCCCCCCCCCCCCCOc1ccc(CC(=O)OCC[N+]2(C)CCCCC2)cc1` is reported as 3.63% (NCI-H322M; SRB; 10 µM).
`NCC(=O)Nc1ccccc1/N=c1\cc(-c2ccc3c(c2)OCCO3)oc2ccccc12` has an inhibition of 0.57% (NCI-H1975; CCK-8; 1 µM).
`CC(C)CCn1cnc2ccc(-c3ccc4sc(NC(=O)Nc5ccc(F)cc5)nc4c3)cc2c1=O` gave an IC50 of 960 nM (NCI-H1975; MTT; 72 h).
With `CCCCC(=O)Nc1ccc(-c2ccc3ncn(CCCF)c(=O)c3c2)cn1` the IC50 was 140 nM (NCI-H1975; CCK-8; 72 h).
With `C[C@H](N)C(=O)Nc1ccccc1/N=c1\cc(-c2ccc3c(c2)OCO3)oc2ccccc12` the inhibition was 1.32% (NCI-H1975; CCK-8; 1 µM).
`CCCCCCCCCCCCCCCCCCOc1cccc(CC(=O)OCC[N+](CC)(CC)CC)c1` has an inhibition of 22.3% (NCI-H322M; SRB; 10 µM).
`O=C(Nc1ccc(F)cc1)Nc1nc2cc(-c3ccc4ncn(Cc5ccccc5)c(=O)c4c3)ccc2s1` has an IC50 of 2340 nM (NCI-H1975; MTT; 72 h).
With `Cc1nc(Nc2ncc(C(=O)Nc3c(C)cccc3Cl)s2)cc(N2CC[C@H](O)C2)n1` the inhibition was 96% (Pfeiffer; ATP luminescence; 10 µM; 72 h).
The inhibition of `CCCCCCCCCCCCCCCCCCOc1cccc(CC(=O)OCCC[N+](C)(C)C)c1` is reported as 4.07% (NCI-H322M; SRB; 10 µM).
With `COc1cccc2c1C(=O)c1c(O)c3c(c(O)c1C2=O)C[C@@](O)(C(=O)CO)C[C@@H]3O[C@H]1C[C@H](N)[C@H](O)[C@H](C)O1` the IC50 was 67 nM (NCI-H1975; MTT; 72 h).
For `C[C@H](N)C(=O)Nc1ccccc1/N=c1\cc(-c2ccc3c(c2)OCCO3)oc2cc(F)ccc12`, the inhibition was -0.65% (NCI-H1975; CCK-8; 1 µM).
`CCCCC(=O)Nc1ccc(-c2cnc3ccn(CCC)c(=O)c3c2)cn1` gave an IC50 of 1210 nM (NCI-H1975; CCK-8; 72 h).
For `CCCC(=O)Nc1nc2cc(-c3ccc4ncn(Cc5ccccc5)c(=O)c4c3)ccc2s1`, the IC50 was greater than 20000 nM (NCI-H1975; MTT; 72 h).
`CCCCCCCCCCCCCCCCCCOc1ccccc1CC(=O)OCCC[N+](C)(C)C` has an inhibition of 15.7% (NCI-H322M; SRB; 10 µM).
For `O=C(Nc1cccc(F)c1)Nc1nc2cc(-c3ccc4ncn(CCN5CCOCC5)c(=O)c4c3)ccc2s1`, the IC50 was greater than 20000 nM (NCI-H1975; MTT; 72 h).
For `COc1ccc2/c(=N/c3ccccc3NC(=O)CN)cc(-c3ccc4c(c3)OCCO4)oc2c1`, the inhibition was 8.23% (NCI-H1975; CCK-8; 1 µM).
With `CCCCCCCCCCCCCCCCCCOc1ccccc1CC(=O)OCC[N+]1(C)CCCC1` the inhibition was 31.9% (NCI-H322M; SRB; 10 µM).
The inhibition of `CC(C)(C)[C@H](N)C(=O)Nc1ccccc1/N=c1\cc(-c2ccc3c(c2)OCO3)oc2ccccc12` is reported as 3.21% (NCI-H1975; CCK-8; 1 µM).
`CCCCn1cnc2ccc(-c3ccc(NC(=O)NCc4ccccc4)nc3)cc2c1=O` has an IC50 of 290 nM (NCI-H1975; CCK-8; 72 h).
`Cc1nc(NC(=O)N2CCC[C@H]2C(N)=O)sc1-c1ccnc(C(C)(C)C(F)(F)F)c1` gave an EC50 of 2110 nM (MKN-1; ATP luminescence; 5 days).
The IC50 of `COc1ccc(C(=O)Nc2nc3cc(-c4ccc5ncn(Cc6ccccc6)c(=O)c5c4)ccc3s2)cc1` is reported as greater than 20000 nM (NCI-H1975; MTT; 72 h).
For `CCCCC(=O)Nc1ccc(-c2ccc3ncn(CC)c(=O)c3c2)cn1`, the IC50 was 250 nM (NCI-H1975; CCK-8; 72 h).
The IC50 of `COc1ccc(NC(=O)Nc2nc3cc(-c4ccc5ncn(Cc6ccccc6)c(=O)c5c4)ccc3s2)cc1` is reported as greater than 20000 nM (NCI-H1975; MTT; 72 h).
`CCCCn1cnc2ccc(-c3ccc(NC(=O)Nc4ccc(OC(F)(F)F)cc4)nc3)cc2c1=O` gave an IC50 of 470 nM (NCI-H1975; CCK-8; 72 h).
For `Nc1ccccc1/N=c1\cc(-c2ccc3c(c2)OCO3)oc2ccccc12`, the inhibition was 2.1% (NCI-H1975; CCK-8; 1 µM).
